Source: the RNAGym collection of RNA variant scans (doi:10.1002/anie.201605470)

B1: Osa-1-4 twister ribozyme (parent)
chain: CCGCCUAACACUGCCAAUGCCGGUCCCAAGCCCGGAUAAAAGUGGAGGGGGCGG

Variants of: B1
Assay: self-cleavage, relative activity (ratio to wild type); higher = more cleavage; co-transcriptional
Procedure, shortened: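 The 48 positions downstream of the cleavage site in a 54-nucleotide Oryza sativa twister ribozyme template were synthesised at 97 % wild-type base and 1 % of each other base. The template was transcribed in vitro at 37 °C for 2 h, with self-cleavage allowed during transcription. Reads with or without upstream sequence after deep sequencing marked cleavage status, and relative activity is fraction cleaved normalised to wild type.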

Variant	self-cleavage
CCGCCUAACACUGCCAAUGCCGGUCCCAAGCCAGGAUAGAAGUGGAGGGGGCGG [A39G C33A]	0.08
CCGCCUAACACUGCCAAUGCCGAUCCCAAGCCCGGAUAGAAGUGGAGGGGGCGG [A39G G23A]	0.2
CCGCCUAACACUGCCAAUGCCGCUCCCAAGCCCGGAUAGAAGUGGAGGGGGCGG [A39G G23C]	0.07
CCGCCUAACACUGCCAAUGCCGUUCCCAAGCCCGGAUAGAAGUGGAGGGGGCGG [A39G G23U]	0.07
CCGCCUAACACUGCCAAUGCCGGUCCCAAGCCCGGAUAGAAGUGGAGGGGACGG [A39G G51A]	0.67
CCGCCUAACACUGCCAAUGCCGGUCCCAAGCCCGGAUAGAAGUGGAGGGGUCGG [A39G G51U]	0.3
CCGCCUAACACUGCCAAUGCCGGUCCCAAGCCCGGAUAGAAGUGGAGGGGCCGG [A39G G51C]	0.09
CCGCCUAACACUGCCAAUGCCGGUCCCAAGGCCGGAUAGAAGUGGAGGGGGCGG [A39G C31G]	0.1
CCGCCUAACACUGCCAAUGCCGGUCCCAAGACCGGAUAGAAGUGGAGGGGGCGG [A39G C31A]	0.03
CCGCCUAACACUGCCAAUGCCGGUCCCAAGUCCGGAUAGAAGUGGAGGGGGCGG [A39G C31U]	0.56
CCGCCUAACACUGCCAAUGCCGGACCCAAGCCCGGAUAGAAGUGGAGGGGGCGG [A39G U24A]	0.09
CCGCCUAACACUGCCAAUGCCGGCCCCAAGCCCGGAUAGAAGUGGAGGGGGCGG [A39G U24C]	0.14
CCGCCUAACACUGCCAAUGCCGGGCCCAAGCCCGGAUAGAAGUGGAGGGGGCGG [A39G U24G]	0.02
CCGCCUCACACUGCCAAUGCCGGUCCCAAGCCCGGAUAUAAGUGGAGGGGGCGG [A39U A7C]	0.04
CCGCCUUACACUGCCAAUGCCGGUCCCAAGCCCGGAUAUAAGUGGAGGGGGCGG [A39U A7U]	0.08
CCGCCUGACACUGCCAAUGCCGGUCCCAAGCCCGGAUAUAAGUGGAGGGGGCGG [A39U A7G]	0.2
CCGCCUAACACUGCCAAUGCCGGUCCCAAGCCCGGAUAGAAGUGGAGGGCGCGG [A39G G50C]	0.84
CCGCCUAACACUGCCAAUGCCGGUCCCAAGCCCGGAUAGAAGUGGAGGGAGCGG [A39G G50A]	0.72
CCGCCUAACACUGCCAAUGCCGGUCCCAAGCCCGGAUAGAAGUGGAGGGUGCGG [A39G G50U]	1
CCGCCUAACACUGCCAAUGCCGGUCCCAACCCCGGAUAGAAGUGGAGGGGGCGG [A39G G30C]	0.05
CCGCCUAACACUGCCAAUGCCGGUCCCAAACCCGGAUAGAAGUGGAGGGGGCGG [A39G G30A]	0.05
CCGCCUAACACUGCCAAUGCCGGUCCCAAUCCCGGAUAGAAGUGGAGGGGGCGG [A39G G30U]	0.04
CCGCCUAACACUGCCAAUGCCGGUCCCAAGCCCGGAAAGAAGUGGAGGGGGCGG [A39G U37A]	1.01
CCGCCUAACACUGCCAAUGCCGGUCCCAAGCCCGGAGAGAAGUGGAGGGGGCGG [A39G U37G]	1.01
CCGCCUAACACUGCCAAUGCCGGUCCCAAGCCCGGACAGAAGUGGAGGGGGCGG [A39G U37C]	1

Variant	self-cleavage
CCGCCUAACACUGCCAAUGCCGGUCCCAAGCCCGGAUAGAAGUGGAGGGGGCCG [A39G G53C]	0.08
CCGCCUAACACUGCCAAUGCCGGUCCCAAGCCCGGAUAGAAGUGGAGGGGGCUG [A39G G53U]	0.2
CCGCCUAACACUGCCAAUGCCGGUCCCAAGCCCGGAUAGAAGUGGAGGGGGCAG [A39G G53A]	0.55
CCGCCUAACACUGCCAAUGCCGGUCCCAAGCCCGGAUAGAAGUGGACGGGGCGG [A39G G47C]	0.09
CCGCCUAACACUGCCAAUGCCGGUCCCAAGCCCGGAUAGAAGUGGAUGGGGCGG [A39G G47U]	0.13
CCGCCUAACACUGCCAAUGCCGGUCCCAAGCCCGGAUAGAAGUGGAAGGGGCGG [A39G G47A]	0.13
CCGCCUAACACUGCCAAUGCCGGUCCCAAGCACGGAUAGAAGUGGAGGGGGCGG [A39G C32A]	0.08
CCGCCUAACACUGCCAAUGCCGGUCCCAAGCUCGGAUAGAAGUGGAGGGGGCGG [A39G C32U]	0.1
CCGCCUAACACUGCCAAUGCCGGUCCCAAGCGCGGAUAGAAGUGGAGGGGGCGG [A39G C32G]	0.14
CCGCCUAACACUGCCAAUGCCGGUGCCAAGCCCGGAUAGAAGUGGAGGGGGCGG [A39G C25G]	0.07
CCGCCUAACACUGCCAAUGCCGGUUCCAAGCCCGGAUAGAAGUGGAGGGGGCGG [A39G C25U]	0.53
CCGCCUAACACUGCCAAUGCCGGUCCCAAGCCCGUAUAGAAGUGGAGGGGGCGG [A39G G35U]	0.87
CCGCCUAACACUGCCAAUGCCGGUCCCAAGCCCGCAUAGAAGUGGAGGGGGCGG [A39G G35C]	0.22
CCGCCUAACACUGCCAAUGCCGGUCCCAAGCCCGAAUAGAAGUGGAGGGGGCGG [A39G G35A]	0.78
CCGCCUAACACUGCCAAUGCCGGUCCCAAGCCCGGAUAGAAGUGAAGGGGGCGG [A39G G45A]	0.13
CCGCCUAACACUGCCAAUGCCGGUCCCAAGCCCGGAUAGAAGUGUAGGGGGCGG [A39G G45U]	0.08
CCGCCUAACACUGCCAAUGCCGGUCCCAAGCCCGGAUAGAAGUGCAGGGGGCGG [A39G G45C]	0.07
CCGCCUAACACUGCCAACGCCGGUCCCAAGCCCGGAUAGAAGUGGAGGGGGCGG [A39G U18C]	0.96
CCGCCUAACACUGCCAAGGCCGGUCCCAAGCCCGGAUAGAAGUGGAGGGGGCGG [A39G U18G]	0.87
CCGCCUAACACUGCCAAAGCCGGUCCCAAGCCCGGAUAGAAGUGGAGGGGGCGG [A39G U18A]	1
CCGCCUAACACUGCCAAUGCCGGUCCCAAGCCCGGAUAUUAGUGGAGGGGGCGG [A39U A40U]	0.64
CCGCCUAACACUGCCAAUGCCGGUCCCAAGCCCGGAUAUCAGUGGAGGGGGCGG [A39U A40C]	0.12
CCGCCUAACACUGCCAAUGCCGGUCCCAAGCCCGGAUAUGAGUGGAGGGGGCGG [A39U A40G]	0.65
CCGCCUAACACUGCCAAUGCCGGUCCCAAGCCCGGAUAUAAGUGGAGGGGGCGG [A39U]	1
